# Reference: ChEMBL document CHEMBL1127322, “Selective protection and relative importance of the carboxylic acid groups of zaragozic acid A for squalene synthase inhibition” (J Med Chem, 1994)
# Calls of active or inactive are those of the source. No cut-off for these calls is given here.
# How the values were obtained:
# [1] = system: Mus musculus; test: Tested in vivo for inhibition at a dose of 40 mg/kg, p.o. in oral mouse assay; Not active; type: functional, organism-based; parameters: dose 40 mg/kg
# Summary of the method: (§1)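 Mice (22.5–27.5 g, six per group) received compound orally as a suspension in 5% emulphor. After 30 min they were given [5-³H]-mevalonolactone sc (0.5 μCi/animal) and were killed 30 min later. Livers were saponified and extracted with petroleum ether, and nonsaponifiable dpm was counted. Inhibition was calculated against incorporation in control animals.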
# [2] = system: Mus musculus; test: Tested in vivo for inhibition at a dose of 24 mg/kg, p.o. in oral mouse assay; type: functional; summary of the method: as §1
# [3] = system: Mus musculus; test: Tested in vivo for inhibition at a dose of 40 mg/kg, p.o. in oral mouse assay; type: functional; summary of the method: as §1
# [4] = system: Mus musculus; test: Effective dose required for 50 percent inhibition of mouse liver squalene synthase at a dose of 40 mg/kg, po
SMILES,inhibition [1],inhibition in vivo at 40 mg/kg [3] [%],other results
C=C(CCC12OC(C(=O)O)C(O)(C(=O)O)C(C(=O)OC)(O1)[C@@H](OC(=O)/C=C/[C@@H](C)C[C@@H](C)CC)[C@H]2O)C(OC(C)=O)[C@H](C)Cc1ccccc1 (some centres undefined),inactive,,
C=C(CCC12OC(C(=O)OCc3ccccc3)C(O)(C(=O)O)C(C(=O)O)(O1)[C@@H](OC(=O)/C=C/[C@@H](C)C[C@@H](C)CC)[C@H]2O)C(OC(C)=O)[C@H](C)Cc1ccccc1 (some centres undefined),,,inhibition in vivo at 24 mg/kg [2]: 36%
C=C(CCC12OC(C(=O)OCCC(C)C)C(O)(C(=O)O)C(C(=O)OC)(O1)[C@@H](OC(=O)/C=C/[C@@H](C)C[C@@H](C)CC)[C@H]2O)C(OC(C)=O)[C@H](C)Cc1ccccc1 (some centres undefined),inactive,,
C=C(CCC12OC(C(=O)OCCC(C)C)C(O)(C(=O)O)C(C(=O)O)(O1)[C@@H](OC(=O)/C=C/[C@@H](C)C[C@@H](C)CC)[C@H]2O)C(OC(C)=O)[C@H](C)Cc1ccccc1 (some centres undefined),,62,
C=C(CCC12OC(C(=O)O)C(O)(C(=O)OC)C(C(=O)O)(O1)[C@@H](OC(=O)/C=C/[C@@H](C)C[C@@H](C)CC)[C@H]2O)C(OC(C)=O)[C@H](C)Cc1ccccc1 (some centres undefined),,43,
C=C(CCC12OC(C(=O)O)C(O)(C(=O)OC)C(C(=O)OC)(O1)[C@@H](OC(=O)/C=C/[C@@H](C)C[C@@H](C)CC)[C@H]2O)C(OC(C)=O)[C@H](C)Cc1ccccc1 (some centres undefined),inactive,,
C=C(CCC12OC(C(=O)O)C(O)(C(=O)O)C(C(=O)O)(O1)[C@@H](OC(=O)/C=C/[C@@H](C)C[C@@H](C)CC)[C@H]2O)C(OC(C)=O)[C@H](C)Cc1ccccc1 (some centres undefined),,11,
C=C(CCC12OC(C(=O)OC)C(O)(C(=O)O)C(C(=O)O)(O1)[C@@H](OC(=O)/C=C/[C@@H](C)C[C@@H](C)CC)[C@H]2O)C(OC(C)=O)[C@H](C)Cc1ccccc1 (some centres undefined),,,inhibition in vivo at 24 mg/kg [2]: 32%
C=C(CCC12OC(C(=O)OCCC(C)C)C(O)(C(=O)OC)C(C(=O)O)(O1)[C@@H](OC(=O)/C=C/[C@@H](C)C[C@@H](C)CC)[C@H]2O)C(OC(C)=O)[C@H](C)Cc1ccccc1 (some centres undefined),,,ED50 [4]: 18 mg/kg
